Laboratory results as given in ChEMBL document CHEMBL1121573, “2-(Aminomethyl)phenols, a new class of saluretic agents. 1. Effects of nuclear substitution” (J Med Chem, 1980).
Values belong to the compound of their own block, whether it stands above or below them.

Legend:
Canis familiaris [1] = assay: Compound administered intravenously was evaluated for salidiuretic activity measured as sodium ion excretion in Dog; Value ranges from 100-299; assay type: ADME, organism-based, Canis lupus familiaris, Urine; settings: in vivo, iv
In short: (§1)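 Conditioned female mongrel dogs, postabsorptive, water-loaded (500 mL po) 1 h before sodium pentobarbital anesthesia (30 mg/kg iv). Bladder catheter; creatinine 4 g sc; phosphate–mannitol buffer pH 7.4 infused (3.0 mL/min) throughout. […] Urine Na+ measured; response scored 0–6.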

Rattus norvegicus [2] = assay: Oral diuretic activity was evaluated by measuring Na+ excretion in Rat at 9 mg/kg […] ( 0-5 hr ); assay type: ADME, organism-based, Urine; parameters: dose 9 mg/kg; settings: in vivo, ip
In short: (§2)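 Female Charles-River rats (150–170 g) were kept overnight on a sugar diet with water ad libitum. Compound was dissolved in DMF, then diluted with water containing Tween 80 (3 drops/100 mL) to a final 4% DMF, and given po in 5.0 mL. Rats were housed three per metabolism cage. Urine from 0–5 h was analysed for Na+, K+ and Cl−, with concurrent placebo controls. Values are mequiv × 100 per cage, geometric mean of three cages per dose.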

Canis familiaris [3] = assay: Oral diuretic activity was evaluated by measuring Na+ excretion in dog at 1 mg/kg after ip administration ( 0-6 hr ); assay type: ADME, organism-based, Canis lupus familiaris, Urine; parameters: dose 1 mg/kg, route intraperitoneal; settings: in vivo
In short: (§3)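 Spontaneous urine was pooled with bladder urine collected by catheterization at 6 h. Volume was measured and Na+, K+ and Cl− were determined by standard methods. Values are geometric means.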

Canis familiaris [4] = assay: Oral diuretic activity was evaluated by measuring K+ excretion in dog at 5 mg/kg after ip administration ( 0-6 hr ); assay type: ADME, organism-based, Canis lupus familiaris, Urine; parameters: dose 5 mg/kg, route intraperitoneal; settings: in vivo; in short: as §3
Rattus norvegicus [5] = assay: Oral diuretic activity was evaluated by measuring Na+ excretion in Rat at 27 mg/kg after […] ( 0-5 hr ); assay type: ADME, organism-based, Urine; parameters: dose 27 mg/kg; in short: as §2
Rattus norvegicus [6] = assay: Oral diuretic activity was evaluated by measuring Na+ excretion in Rat at 3 mg/kg […] ( 0-5 hr ); assay type: ADME, organism-based, Urine; parameters: dose 3 mg/kg; settings: in vivo, ip; in short: as §2
Rattus norvegicus [7] = assay: Oral diuretic activity was evaluated by measuring Na+ excretion in Rat at 81 mg/kg […] ( 0-5 hr ); assay type: ADME, organism-based, Urine; parameters: dose 81 mg/kg; in short: as §2
Canis familiaris [8] = assay: Oral diuretic activity was evaluated by measuring Na+ excretion in dog at 5 mg/kg after ip administration ( 0-6 hr ); assay type: ADME, organism-based, Canis lupus familiaris, Urine; parameters: dose 5 mg/kg, route intraperitoneal; settings: in vivo
In short: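 Urine collected over 0–6 h: spontaneous voids were pooled with bladder urine taken by catheterization at 6 h. Urine volume was measured, and aliquots were analysed for Na+, K+ and Cl− by standard methods. Electrolyte excretion is reported as geometric means.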

Canis familiaris [9] = assay: Compound administered intravenously at a dose of 5 mg/kg was evaluated for salidiuretic activity measured as sodium ion excretion in Dog; assay type: ADME, organism-based, Canis lupus familiaris, Urine; parameters: dose 5 mg/kg, route intravenous; settings: in vivo, iv; in short: as §1
Rattus norvegicus [10] = assay: Oral diuretic activity was evaluated by measuring K+ excretion in Rat at 3 mg/kg […] ( 0-5 hr ); assay type: ADME, organism-based, Urine; parameters: dose 3 mg/kg
In short: (§4)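 Female Charles-River rats (150–170 g) were kept overnight on a sugar diet with water ad libitum. Test substance was dissolved in DMF and diluted with water containing Tween 80 to a final 4% DMF vehicle, then given po in 5.0 mL. Rats were housed three per metabolism cage, and 0–5 h urine was assayed for Na⁺, K⁺ and Cl⁻ alongside concurrent placebo groups. Values are mequiv × 100 per cage, geometric means of three cages per dose.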

Rattus norvegicus [11] = assay: Oral diuretic activity was evaluated by measuring K+ excretion in Rat at 81 mg/kg after […] ( 0-5 hr ); assay type: ADME, organism-based, Urine; parameters: dose 81 mg/kg; settings: in vivo; in short: as §4
Rattus norvegicus [12] = assay: Oral diuretic activity was evaluated by measuring K+ excretion in Rat at 9 mg/kg […] ( 0-5 hr ); assay type: ADME, organism-based, Urine; parameters: dose 9 mg/kg; in short: as §4
Canis familiaris [13] = assay: Oral diuretic activity was evaluated by measuring K+ excretion in dog at 1 mg/kg after […] ( 0-6 hr ); assay type: ADME, organism-based, Canis lupus familiaris, Urine; parameters: dose 1 mg/kg; settings: in vivo; in short: as §3
Rattus norvegicus [14] = assay: Evaluated for salidiuretic activity measured as sodium ion excretion in Rat, administered orally at a dose of 50 mg/kg; assay type: functional, Urine; parameters: unit not given beside the values; settings: route oral
In short: (§5)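 Female Charles-River rats (150–170 g), overnight on sugar diet with water ad libitum. Compound dissolved in DMF, diluted with water containing Tween 80 (final 4% DMF), given po in 5.0 mL; concurrent vehicle placebo. Three rats per metabolism cage; 0–5 h urine analysed for Na+, K+, Cl-. Values: mequiv × 100 per cage, geometric means of three cages per dose; scored 0–6 by Na+.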

[15] = Compound administered orally at a dose of 5 mg/kg was evaluated for salidiuretic activity measured as sodium ion excretion in Rat; assay type: organism-based; parameters: dose 5 mg/kg; settings: Urine; in short: as §5
Canis familiaris [16] = assay: Oral diuretic activity was evaluated by measuring Cl- excretion in dog at 5 mg/kg after […] ( 0-6 hr ); assay type: ADME, organism-based, Canis lupus familiaris, Urine; parameters: dose 5 mg/kg, route intraperitoneal; settings: in vivo
[17] = Evaluated for salidiuretic activity measured as sodium ion excretion in Rat, administered orally at a dose of 16.5 mg/kg; assay type: organism-based; parameters: dose 16.5 mg/kg; settings: Urine; in short: as §5
Rattus norvegicus [18] = assay: Oral diuretic activity was evaluated by measuring Cl- excretion in Rat at 3 mg/kg after […] ( 0-5 hr ); assay type: ADME, organism-based, Urine; parameters: dose 3 mg/kg, route intraperitoneal; settings: in vivo
Rattus norvegicus [19] = assay: Oral diuretic activity was evaluated by measuring Cl- excretion in Rat at 9 mg/kg […] ( 0-5 hr ); assay type: ADME, organism-based, Urine; parameters: dose 9 mg/kg; settings: in vivo; in short: as §4
Canis familiaris [20] = assay: Oral diuretic activity was evaluated by measuring Cl- excretion in dog at 1 mg/kg after […] ( 0-6 hr ); assay type: ADME, organism-based, Canis lupus familiaris, Urine; parameters: dose 1 mg/kg, route intraperitoneal; settings: in vivo
Rattus norvegicus [21] = species: Rattus norvegicus; assay: Time taken for the decrease in arterial pressure was measured; assay type: functional, Artery
Rattus norvegicus [22] = assay: Maximum fall in mean arterial blood pressure was measured in SH rats when compound was administered at 30 mg/kg perorally; assay type: functional; settings: route oral
Rattus norvegicus [23] = assay: Oral diuretic activity was evaluated by measuring K+ excretion in Rat at 27 mg/kg after po administration ( 0-5 hr ); settings: in vivo
Rattus norvegicus [24] = assay: Oral diuretic activity was evaluated by measuring Cl- excretion in Rat at 27 mg/kg after po administration ( 0-5 hr ); settings: in vivo
Rattus norvegicus [25] = assay: Oral diuretic activity was evaluated by measuring Cl- excretion in Rat at 81 mg/kg after po administration ( 0-5 hr ); settings: in vivo
Rattus norvegicus [26] = assay: Compound administered orally at a dose of 1 mg/kg was evaluated for salidiuretic activity measured as sodium ion excretion in Rat; settings: in vivo, po

Diuretic activity (Canis familiaris [1]): 100
SMILES: Cc1cc(O)c(CN)c(C)c1Cl.Cl

Diuretic activity (Canis familiaris [1]): 100
SMILES: COc1cc(O)c(CN)c(OC)c1Cl.Cl

Diuretic activity (Rattus norvegicus [2]): 1.58
Diuretic activity (Canis familiaris [3]): 17.78
Diuretic activity (Canis familiaris [4]): 8
Diuretic activity (Rattus norvegicus [5]): 1.61
Diuretic activity (Rattus norvegicus [6]): 0.86
Diuretic activity (Rattus norvegicus [7]): 2.17
Diuretic activity (Canis familiaris [8]): 42.5
Diuretic activity (Canis familiaris [9]): > 900
Diuretic activity (Rattus norvegicus [10]): 0.26
Diuretic activity (Rattus norvegicus [11]): 0.39
Diuretic activity (Rattus norvegicus [12]): 0.42
Diuretic activity (Canis familiaris [13]): 4.78
Diuretic activity (Canis familiaris [16]): 54.5
Diuretic activity (Rattus norvegicus [18]): 1.25
Diuretic activity (Rattus norvegicus [19]): 2.36
Diuretic activity (Canis familiaris [20]): 24.67
Diuretic activity (Rattus norvegicus [23]): 0.42
Diuretic activity (Rattus norvegicus [24]): 2.51
Diuretic activity (Rattus norvegicus [25]): 3.26
Diuretic activity (Rattus norvegicus [26]): 0.7
SMILES: COc1c(Cl)c(O)c(CN)c(OC)c1Cl.Cl
Diuretic activity (Rattus norvegicus [14]): 3.6
Diuretic activity [15]: 2.6
Diuretic activity [17]: 3.3
Duration (Rattus norvegicus [21]): 12 h
MAP (Rattus norvegicus [22]): 19 mmHg
